Reference: ChEMBL document CHEMBL1144979, “Combinatorial modification of natural products: synthesis and in vitro analysis of derivatives of thiazole peptide antibiotic GE2270 A: A-ring modifications” (Bioorg Med Chem Lett, 2003)
Converted amounts (≈) assume the structure as drawn.

Assays:
Type in all cases: functional
Staphylococcus aureus [1] = test: In vitro antibacterial activity against methicillin resistant Staphylococcus aureus (MRSA) ATCC 33591
Enterococcus faecium = test: In vitro antibacterial activity against Vancomycin-susceptible Enterococcus faecium BM4147.1
Method in brief: (§1)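 MICs by NCCLS broth dilution guidelines, modified by adding 0.02% bovine serum albumin to the growth medium; purified, resynthesized compounds tested against the expanded bacterial panel.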

Enterococcus faecalis = test: In vitro antibacterial activity against Vancomycin-resistant Enterococcus faecalis ATCC 51299
Staphylococcus aureus [2] = test: In vitro antibacterial activity against methicillin sensitive Staphylococcus aureus ATCC 25923; method in brief: as §1

Compound | MIC (Staphylococcus aureus [1]) [µg/mL] | MIC (Enterococcus faecium) [µg/mL] | MIC (Enterococcus faecalis) [µg/mL] | MIC (Staphylococcus aureus [2]) [µg/mL]
CNC(=O)C[C@@H]1NC(=O)c2csc(n2)-c2ccc(-c3nc(C(=O)NCCN=C(N)N)cs3)nc2-c2csc(n2)-c2csc(n2)C(C(O)c2ccccc2)NC(=O)CNC(=O)c2nc(sc2COC)[C@H](C(C)C)NC(=O)c2nc1sc2C (some centres not stated) | 8 (≈ 6.61 µM) | 8 (≈ 6.61 µM) | 8 (≈ 6.61 µM) | 4 (≈ 3.31 µM)
CNC(=O)C[C@@H]1NC(=O)c2csc(n2)-c2ccc(-c3nc(C(=O)NCCNCCO)cs3)nc2-c2csc(n2)-c2csc(n2)C(C(O)c2ccccc2)NC(=O)CNC(=O)c2nc(sc2COC)[C@H](C(C)C)NC(=O)c2nc1sc2C (some centres not stated) | 2 (≈ 1.65 µM) | 2 (≈ 1.65 µM) | 4 (≈ 3.3 µM) | 2 (≈ 1.65 µM)
CNC(=O)C[C@@H]1NC(=O)c2csc(n2)-c2ccc(-c3nc(C(=O)N[C@@H](CCC(=O)O)C(=O)NCCCCCC(=O)O)cs3)nc2-c2csc(n2)-c2csc(n2)C(C(O)c2ccccc2)NC(=O)CNC(=O)c2nc(sc2COC)[C@H](C(C)C)NC(=O)c2nc1sc2C (some centres not stated) | > 32 |  |  | > 32
CNC(=O)C[C@@H]1NC(=O)c2csc(n2)-c2ccc(-c3nc(C(=O)NCC(O)CO)cs3)nc2-c2csc(n2)-c2csc(n2)C(C(O)c2ccccc2)NC(=O)CNC(=O)c2nc(sc2COC)[C@H](C(C)C)NC(=O)c2nc1sc2C (some centres not stated) | 0.06 (≈ 0.0501 µM) | 0.015 (≈ 0.0125 µM) | 0.015 (≈ 0.0125 µM) | 0.125 (≈ 0.104 µM)
CNC(=O)C[C@@H]1NC(=O)c2csc(n2)-c2ccc(-c3nc(C(=O)N[C@@H](CC(=O)O)C(=O)NCCCCCC(=O)O)cs3)nc2-c2csc(n2)-c2csc(n2)C(C(O)c2ccccc2)NC(=O)CNC(=O)c2nc(sc2COC)[C@H](C(C)C)NC(=O)c2nc1sc2C (some centres not stated) | > 32 |  |  | > 32
CNC(=O)C[C@@H]1NC(=O)c2csc(n2)-c2ccc(-c3nc(C(=O)N[C@@H](CC(=O)O)C(=O)N[C@@H](CC(=O)O)C(N)=O)cs3)nc2-c2csc(n2)-c2csc(n2)C(C(O)c2ccccc2)NC(=O)CNC(=O)c2nc(sc2COC)[C@H](C(C)C)NC(=O)c2nc1sc2C (some centres not stated) | > 32 |  |  | > 32
CNC(=O)C[C@@H]1NC(=O)c2csc(n2)-c2ccc(-c3nc(C(=O)N[C@@H](CCC(=O)O)C(=O)N4CCCC[C@H]4C(N)=O)cs3)nc2-c2csc(n2)-c2csc(n2)C(C(O)c2ccccc2)NC(=O)CNC(=O)c2nc(sc2COC)[C@H](C(C)C)NC(=O)c2nc1sc2C (some centres not stated) | 4 (≈ 2.93 µM) |  |  | 
CNC(=O)C[C@@H]1NC(=O)c2csc(n2)-c2ccc(-c3nc(C(=O)NCC[C@H](O)C(=O)O)cs3)nc2-c2csc(n2)-c2csc(n2)C(C(O)c2ccccc2)NC(=O)CNC(=O)c2nc(sc2COC)[C@H](C(C)C)NC(=O)c2nc1sc2C (some centres not stated) | 2 (≈ 1.63 µM) | 0.03 (≈ 0.0245 µM) | 0.25 (≈ 0.204 µM) | 4 (≈ 3.26 µM)
CNC(=O)C[C@@H]1NC(=O)c2csc(n2)-c2ccc(-c3nc(CNC(=O)NCC(O)CC(=O)O)cs3)nc2-c2csc(n2)-c2csc(n2)C(C(O)c2ccccc2)NC(=O)CNC(=O)c2nc(sc2COC)[C@H](C(C)C)NC(=O)c2nc1sc2C (some centres not stated) | 8 (≈ 6.37 µM) | 2 (≈ 1.59 µM) | > 16 | 8 (≈ 6.37 µM)
CNC(=O)C[C@@H]1NC(=O)c2csc(n2)-c2ccc(-c3nc(C(=O)NCCCC(=O)O)cs3)nc2-c2csc(n2)-c2csc(n2)C(C(O)c2ccccc2)NC(=O)CNC(=O)c2nc(sc2COC)[C@H](C(C)C)NC(=O)c2nc1sc2C (some centres not stated) | 0.125 (≈ 0.103 µM) | 0.015 (≈ 0.0124 µM) | 0.03 (≈ 0.0248 µM) | 0.25 (≈ 0.207 µM)
CNC(=O)C[C@@H]1NC(=O)c2csc(n2)-c2ccc(-c3nc(C(=O)NCC(O)C(=O)O)cs3)nc2-c2csc(n2)-c2csc(n2)C(C(O)c2ccccc2)NC(=O)CNC(=O)c2nc(sc2COC)[C@H](C(C)C)NC(=O)c2nc1sc2C (some centres not stated) | 4 (≈ 3.3 µM) | 0.5 (≈ 0.412 µM) | 1 (≈ 0.825 µM) | 4 (≈ 3.3 µM)
CNC(=O)C[C@@H]1NC(=O)c2csc(n2)-c2ccc(-c3nc(C(=O)NCCCN4CCOCC4)cs3)nc2-c2csc(n2)-c2csc(n2)C(C(O)c2ccccc2)NC(=O)CNC(=O)c2nc(sc2COC)[C@H](C(C)C)NC(=O)c2nc1sc2C (some centres not stated) | 0.06 (≈ 0.0479 µM) | 0.06 (≈ 0.0479 µM) | 0.06 (≈ 0.0479 µM) | 0.125 (≈ 0.0999 µM)
CNC(=O)C[C@@H]1NC(=O)c2csc(n2)-c2ccc(-c3nc(C(=O)NCC[N+]4([O-])CCOCC4)cs3)nc2-c2csc(n2)-c2csc(n2)C(C(O)c2ccccc2)NC(=O)CNC(=O)c2nc(sc2COC)[C@H](C(C)C)NC(=O)c2nc1sc2C (some centres not stated) | 1 (≈ 0.798 µM) | 0.5 (≈ 0.399 µM) | 2 (≈ 1.6 µM) | 1 (≈ 0.798 µM)
CNC(=O)C[C@@H]1NC(=O)c2csc(n2)-c2ccc(-c3nc(C(=O)NCCOCCO)cs3)nc2-c2csc(n2)-c2csc(n2)C(C(O)c2ccccc2)NC(=O)CNC(=O)c2nc(sc2COC)[C@H](C(C)C)NC(=O)c2nc1sc2C (some centres not stated) | 0.06 (≈ 0.0495 µM) | 0.125 (≈ 0.103 µM) | 0.06 (≈ 0.0495 µM) | 0.25 (≈ 0.206 µM)
CNC(=O)C[C@@H]1NC(=O)c2csc(n2)-c2ccc(-c3nc(C(=O)NCCC[N+]4([O-])CCOCC4)cs3)nc2-c2csc(n2)-c2csc(n2)C(C(O)c2ccccc2)NC(=O)CNC(=O)c2nc(sc2COC)[C@H](C(C)C)NC(=O)c2nc1sc2C (some centres not stated) | 2 (≈ 1.58 µM) | 1 (≈ 0.789 µM) | 2 (≈ 1.58 µM) | 2 (≈ 1.58 µM)
CNC(=O)C[C@@H]1NC(=O)c2csc(n2)-c2ccc(-c3nc(C(=O)NCCO)cs3)nc2-c2csc(n2)-c2csc(n2)C(C(O)c2ccccc2)NC(=O)CNC(=O)c2nc(sc2COC)[C@H](C(C)C)NC(=O)c2nc1sc2C (some centres not stated) | 0.125 (≈ 0.107 µM) | 0.03 (≈ 0.0257 µM) | 0.03 (≈ 0.0257 µM) | 0.06 (≈ 0.0514 µM)
CNC(=O)C[C@@H]1NC(=O)c2csc(n2)-c2ccc(-c3nc(C(=O)N4CC(C(N)=O)C4)cs3)nc2-c2csc(n2)-c2csc(n2)C(C(O)c2ccccc2)NC(=O)CNC(=O)c2nc(sc2COC)[C@H](C(C)C)NC(=O)c2nc1sc2C (some centres not stated) | 0.06 (≈ 0.0497 µM) |  |  | 
CNC(=O)C[C@@H]1NC(=O)c2csc(n2)-c2ccc(-c3nc(C(=O)NCCCCCC(=O)O)cs3)nc2-c2csc(n2)-c2csc(n2)C(C(O)c2ccccc2)NC(=O)CNC(=O)c2nc(sc2COC)[C@H](C(C)C)NC(=O)c2nc1sc2C (some centres not stated) | 0.015 (≈ 0.0121 µM) | 0.03 (≈ 0.0242 µM) | 0.03 (≈ 0.0242 µM) | 0.06 (≈ 0.0484 µM)
CNC(=O)C[C@@H]1NC(=O)c2csc(n2)-c2ccc(-c3nc(C(=O)N4CC(C(=O)N[C@H](CCC(=O)O)C(=O)O)C4)cs3)nc2-c2csc(n2)-c2csc(n2)C(C(O)c2ccccc2)NC(=O)CNC(=O)c2nc(sc2COC)[C@H](C(C)C)NC(=O)c2nc1sc2C (some centres not stated) | > 32 |  |  | > 32
CNC(=O)C[C@@H]1NC(=O)c2csc(n2)-c2ccc(-c3nc(C(=O)NCCCN)cs3)nc2-c2csc(n2)-c2csc(n2)C(C(O)c2ccccc2)NC(=O)CNC(=O)c2nc(sc2COC)[C@H](C(C)C)NC(=O)c2nc1sc2C (some centres not stated) | 1 (≈ 0.846 µM) | 2 (≈ 1.69 µM) | 2 (≈ 1.69 µM) | 1 (≈ 0.846 µM)
CNC(=O)C[C@@H]1NC(=O)c2csc(n2)-c2ccc(-c3nc(C(=O)NCCC(=O)O)cs3)nc2-c2csc(n2)-c2csc(n2)C(C(O)c2ccccc2)NC(=O)CNC(=O)c2nc(sc2COC)[C@H](C(C)C)NC(=O)c2nc1sc2C (some centres not stated) | 0.5 (≈ 0.418 µM) | 0.06 (≈ 0.0501 µM) | 0.06 (≈ 0.0501 µM) | 0.5 (≈ 0.418 µM)
CNC(=O)C[C@@H]1NC(=O)c2csc(n2)-c2ccc(-c3nc(C(=O)NCCCCN=C(N)N)cs3)nc2-c2csc(n2)-c2csc(n2)C(C(O)c2ccccc2)NC(=O)CNC(=O)c2nc(sc2COC)[C@H](C(C)C)NC(=O)c2nc1sc2C (some centres not stated) | 4 (≈ 3.23 µM) | 8 (≈ 6.46 µM) | 8 (≈ 6.46 µM) | 8 (≈ 6.46 µM)
CNC(=O)C[C@@H]1NC(=O)c2csc(n2)-c2ccc(-c3nc(C(=O)NCCCCO)cs3)nc2-c2csc(n2)-c2csc(n2)C(C(O)c2ccccc2)NC(=O)CNC(=O)c2nc(sc2COC)[C@H](C(C)C)NC(=O)c2nc1sc2C (some centres not stated) | 0.125 (≈ 0.104 µM) | 0.06 (≈ 0.0501 µM) | 0.125 (≈ 0.104 µM) | 0.125 (≈ 0.104 µM)
CNC(=O)C[C@@H]1NC(=O)c2csc(n2)-c2ccc(-c3nc(C(=O)N[C@@H](CO)C(=O)N4CCC[C@H]4C(N)=O)cs3)nc2-c2csc(n2)-c2csc(n2)C(C(O)c2ccccc2)NC(=O)CNC(=O)c2nc(sc2COC)[C@H](C(C)C)NC(=O)c2nc1sc2C (some centres not stated) | 0.25 (≈ 0.191 µM) |  |  | 
CNC(=O)C[C@@H]1NC(=O)c2csc(n2)-c2ccc(-c3nc(C(=O)NCCN)cs3)nc2-c2csc(n2)-c2csc(n2)C(C(O)c2ccccc2)NC(=O)CNC(=O)c2nc(sc2COC)[C@H](C(C)C)NC(=O)c2nc1sc2C (some centres not stated) | 1 (≈ 0.857 µM) | 2 (≈ 1.71 µM) | 2 (≈ 1.71 µM) | 2 (≈ 1.71 µM)
CNC(=O)C[C@@H]1NC(=O)c2csc(n2)-c2ccc(-c3nc(C(=O)NCCN4CCOCC4)cs3)nc2-c2csc(n2)-c2csc(n2)C(C(O)c2ccccc2)NC(=O)CNC(=O)c2nc(sc2COC)[C@H](C(C)C)NC(=O)c2nc1sc2C (some centres not stated) | 0.25 (≈ 0.202 µM) | 0.06 (≈ 0.0485 µM) | 0.06 (≈ 0.0485 µM) | 0.5 (≈ 0.404 µM)
